Laboratory results from publication PMC2931272 (Antiviral chemistry & chemotherapy, 2009).

Legend:
[1] = Visual cytotoxicity in uninfected HFF's used in plaque reduction assays; format: cell-based; conditions: human, uninfected human foreskin fibroblasts (HFF)
[2] = Cytotoxicity by neutral red assay in HFF; format: cell-based; conditions: human, human foreskin fibroblasts (HFF)
[3] = Stability of prodrug / conversion to cyclopropavir in mouse whole blood; format: in vitro ADME; conditions: for First order rate constant of conversion to cyclopropavir (5) / half live of conversion to cyclopropavir (5): 50 μM
Method in brief: (§1)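 Blood was drawn by cardiac puncture from anaesthetised male Swiss-Webster mice into EDTA(K3) and iced; plasma was spun 10 min at 1100 × G, 4°C. Blood or plasma was spiked from a DMSO stock to a 50 μM final and held at 0°C (ice water) or 37°C. A no-incubation control was processed straight after spiking. Timed aliquots were frozen (blood first spun 2200 × G, 5 min, 4°C). Prodrug and parent were measured by HPLC, UV.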

[4] = Stability of prodrug / conversion to cyclopropavir in mouse plasma; format: in vitro ADME; conditions: for First order rate constant of conversion to cyclopropavir (5) / half live of conversion to cyclopropavir (5): 50 μM
Method in brief: as §1

[5] = Kinetics of hydrolysis at pH 7.0; format: physicochemical; conditions: phosphate buffer
[6] = Pharmacokinetics after IV bolus dosing of prodrug; format: in vivo; conditions: mice, IV 24.6 mg/kg prodrug
[7] = pH 7.08, 37 °C; cited from earlier work
[8] = analyte prodrug (6), two compartments model

In the case of `CC(C)[C@H](N)C(=O)OCC1(CO)C/C1=C/n1cnc2c(=O)[nH]c(N)nc21.Cl` (mixture of isomers) [Valcyclopropavir (6), (Z)-9-{[2-Hydroxymethyl-2-(L-valyloxymethyl)cyclopropylidene]methyl}guanine Hydrochloride], the CC50 [1] is reported as > 100 µM, the CC50 [2] is reported as > 300 µM and the half-life at 50 μM ([3]; male, Swiss-Webster, mouse, whole blood) is reported as 22 h. For the same molecule, the “First order rate constant of conversion to cyclopropavir (5)” value (“First order rate constant of conversion” for short) ([3]; mouse whole blood, 0°C) was 0.0005 min.^−1, the “half live of conversion to cyclopropavir (5)” value (“half live of conversion” below) ([3]; mouse whole blood, 0°C) was 1310 min and the “First order rate constant of conversion” value ([3]; mouse whole blood, 37°C) was 0.0087 min.^−1. For the same molecule, the “half live of conversion” value ([3]; mouse whole blood, 37°C) was 80 min, the “conversion of valcyclopropavir (6) to cyclopropavir (5), no incubation” value ([3]; mouse whole blood, processed immediately after spiking) was 9.0% and the “First order rate constant of conversion” value ([4]; 0°C) was 0.0010 min.^−1. For the same molecule, the “half live of conversion” value ([4]; 0°C) was 727 min, the “First order rate constant of conversion” value ([4]; 37°C) was 0.0172 min.^−1 and the “half live of conversion” value ([4]; 37°C) was 40.4 min. The “conversion of valcyclopropavir (6) to cyclopropavir (5), no incubation” value ([4]; processed immediately after spiking) was 3.7%, the half-life at 2.25 mM [5] was 22.5 h and the “Rate constant of distribution phase, α” value [6, 8] was 0.25 min.^−1. For the same molecule, the “Rate constant of elimination phase, β” value [6, 8] was 0.00263 min.^−1, the “Volume of main compartment, V” value [6, 8] was 0.0753 L/kg and the AUC ([6]; male, Swiss-Webster, mouse, plasma, iv, 24.6 mg/kg, Area under the curve, AUC, analyte prodrug (6), single compartment first order elimination model) was 1020 ng·h/mL. It also gave a clearance ([6]; male, Swiss-Webster, mouse, plasma, iv, 24.6 mg/kg, Clearance (Cl), analyte prodrug (6), single compartment first order elimination model) of 402 mL/min and a half-life ([6]; male, Swiss-Webster, mouse, plasma, iv, 24.6 mg/kg, Half-life, T1/2, analyte prodrug (6), single compartment first order elimination model) of 2.68 h.

With `Nc1nc2c(ncn2/C=C2/CC2(CO)CO)c(=O)[nH]1` [Cyclopropavir (5)] the CC50 [1] was > 100 µM and the CC50 [2] was > 380 µM.

In the case of `Nc1nc(O)c2ncn(COC(CO)CO)c2n1` [Ganciclovir, reference compound], the CC50 [1] is reported as > 100 µM and the CC50 [2] is reported as > 100 µM.

For `CC(C)[C@H](N)C(=O)OCC(CO)OCn1cnc2c(=O)nc(N)[nH]c21` (stereo partly shown) [valganciclovir (2)], the half-life of hydrolysis [7] is listed as 11 h.
